In ChEMBL document CHEMBL1156169, “Discovery of triarylethanolamine inhibitors of the Kv1.5 potassium channel” (Bioorg Med Chem Lett, 2010):
Converted amounts (≈) assume the structure as drawn.

What was measured:
[1] = Aqueous solubility at pH 7.2; assay type: physicochemical
In short: (§1)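 Solubility measured in buffered aqueous solution at the pH stated for each line and expressed as mg/mL. Solid samples were checked by microscopy under plain polarized light and were crystalline; the specific crystal form was not determined.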

[2] = Aqueous solubility at pH 7.4; assay type: physicochemical; in short: as §1
[3] = Aqueous solubility at pH 5.2; assay type: physicochemical; in short: as §1
[4] = Clearance in rat; assay type: ADME, organism-based; details: in vivo
[5] = Volume of distribution in rat; assay type: ADME, organism-based; details: in vivo
[6] = Half life in rat; assay type: ADME, organism-based; details: in vivo
[7] = Plasma concentration in rat at 0.01 mg/kg/min, iv after 20 mins; assay type: ADME, organism-based; parameters: route intravenous
[8] = Plasma concentration in rat at 0.03 mg/kg/min, iv after 20 mins; assay type: ADME, organism-based; parameters: route intravenous
[9] = Plasma concentration in rat at 0.06 mg/kg/min, iv after 20 mins; assay type: ADME, organism-based; parameters: route intravenous
[10] = Plasma concentration in rat at 0.2 mg/kg/min, iv after 20 mins; assay type: ADME, organism-based; parameters: route intravenous
[11] = Plasma concentration in rat at 0.6 mg/kg/min, iv after 20 mins; assay type: ADME, organism-based; parameters: route intravenous
[12] = Drug level in rat plasma at 435 ug/kg/min, iv after 1 hr; assay type: ADME, organism-based; details: 0.435 mg/kg
[13] = Drug level in rat brain at 435 ug/kg/min, iv after 1 hr; assay type: ADME, organism-based; details: 0.435 mg/kg, read-out: Drug uptake
[14] = in vivo; details: rat, brain/plasma, iv, 0.435 mg/kg

SMILES	solubility [1]	solubility [2]	solubility [3]	clearance [4]	Vd [5]	half-life [6]	concentration at 20 min [7]	concentration at 20 min [8]	concentration at 20 min [9]	concentration at 20 min [10]	concentration at 20 min [11]	concentration at 1 h [12]	concentration at 1 h [13]	Kp at 1 h [14]
OC(c1cccnc1)(c1cccnc1)C(c1ccccc1)N1CCOCC1 (stereo not given)	43 µg/mL (≈ 119 µM)	–	–	–	–	–	–	–	–	–	–	–	–	–
OC(c1cccnc1)(c1cccnc1)C(c1ccccc1)N1CCCC1 (stereo not given)	–	110 µg/mL (≈ 318 µM)	1400 µg/mL (≈ 4050 µM)	59 mL/min/kg	3.4 L/kg	1.1 h	0.185 µM	0.651 µM	1.78 µM	4.9 µM	9.62 µM	23.4 µM	13.7 µM	0.58
OC(c1cccnc1)(c1cccnc1)C(c1ccccc1)N1CCCCC1 (stereo not given)	–	5.4 µg/mL (≈ 15 µM)	–	–	–	–	–	–	–	–	–	–	–	–
